Screens: PubChem, Sanford-Burnham Center for Chemical Genomics
UPR CHOP act = activators of apoptotic arm of unfolded protein response (CHOP) | activation, % at 10 µM | AID 449763 | 330,000 tested, 0.34% active | CHO-CHOP luciferase reporter, UPR activation, luminescence; percent of tunicamycin response over DMSO baseline;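 active = at 10 µM dose, activation of 40% or more, normalized to positive control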;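 also: 100% = tunicamycin at 10 µg/mL and 0% = DMSO alone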
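System: CHO-CHOP luciferase reporter cell line; amount: 500 cells/well; buffer or medium: F12 medium containing 10% fetal bovine serum; incubation: 6 h compound exposure at 37 °C after overnight seeding; measured by: luciferase luminescence after 10 min with Steady-Glo reagent; evaluation: % reporter activation, DMSO baseline versus tunicamycin full activation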
697 NFkB inh = lowers PMA/ionomycin-induced NF-kB signal in 697 B cells; 697 B-cell NF-kB luciferase reporter, 16 h; inhibition, % at 4 µM; 330,000 tested, 0.33% active; AID 435022; in the data active = inhibition above about 35%
XBP1 UPR activ = adaptive UPR (XBP1) activation | activation, % at 20 µM | CHO-XBP1 luciferase reporter, IRE1-XBP1 UPR activation, luminescence; percent of tunicamycin response, DMSO as zero | AID 463104 | 330,000 tested, 0.33% active;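 active = versus positive control, 20 µM dose yields 30% or more activation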;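 also: 100% = tunicamycin at 10 µg/mL and 0% = DMSO only wells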
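Material: IRE1-XBP1 luciferase reporter CHO line / Quantity: one thousand reporter cells per well / Buffer or medium: F12 with 10% serum / Compound: 20 µM single concentration, DMSO 1% / Times: 6 h treatment, 37 °C / Detection: Steady-Glo luciferase glow luminescence, 10 min after reagent addition / Benchmarks: tunicamycin high, DMSO low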
CRFR2-BP antag = blocks CRF-induced signaling of the CRF-BP/CRF-R2 complex; inhibition, % at 11.8 µM; 350,000 tested, 0.59% active; HEK293 CRF-R2/CRF-BP, CRF-induced calcium fluorescence;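 active = inhibition of the ligand-induced calcium signal above about 50% at the single tested concentration, limit read from the data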
Jurkat NFkB inh = inhibitors of the PMA/ionomycin-induced NF-kB reporter in Jurkat cells; AID 435003; 330,000 tested, 0.53% active; PMA/ionomycin-induced NF-kB luciferase reporter, luminescence; inhibition, % at 4 µM; in the data active = inhibition above about 50%
697 NFkB conf = lowers PMA/ionomycin-induced NF-kB signal in 697 B cells; inhibition, % at 4 µM; shares compounds with 697 NFkB inh; 2,000 tested, 35% active; 697 B-cell NF-kB luciferase, 16 h; in the data active = inhibition mostly above about 28%, no sharp cut-off; inactive = mostly below about 22%
* = called active by the depositor; i = inactive; . = not tested or not shown. In the library only some 1.8% were active in any assay of this set; here they are far more common.

SMILES	UPR CHOP act	697 NFkB inh	XBP1 UPR activ	CRFR2-BP antag	Jurkat NFkB inh	697 NFkB conf
Cc1cc(C)c(CN2CCN(C(=O)Cn3cnc4c(NCc5ccccc5)ncnc43)CC2)c(C)c1	7	74*	3	9	.	82*
Cc1ccc(S(=O)(=O)CC(=O)N2CCN(c3ccc(F)cc3)CC2)cc1	1	12	-3	-20	-6	.
Cc1cc(N(C)C)ccc1N=Nc1ccc(N)cc1	3	69*	4	-3	-10	79*
CCOc1cccc(CN2CCN(c3cccc(C(F)(F)F)c3)CC2)c1O	0	7	0	-7	-5	.
CCOc1ccccc1CNC(=O)c1cc2oc3ccccc3c2n1CC	-1	-280	5	16	-19	-97
C[C@@H]1C[C@@H]2OC(=O)[C@]3(C)[C@H]2[C@@H](OC3(C)O)[C@]2(C)C(=O)C=C[C@H]12 (some centres undefined)	3	-46	1	4	10	.
COc1cc(Br)c(CC(=O)NC2CC2)cc1OC	-1	-8	-2	4	10	.
CCOC(=O)c1cc(NC(=O)c2ccoc2C)cc(C(=O)OCC)c1	1	37*	0	-41	10	19
COc1ccc(S(=O)(=O)Nc2ccc(-c3ccc4nnc(C)n4n3)cc2)c(OC)c1	-1	32	1	-1	2	.
CC(=O)C1=NN(c2ccccc2)C(c2ccc3c(c2)OCO3)N1c1ccccc1 (centres undefined)	-2	0	-1	12	-19	.
CCOC(=O)c1cc2c(=O)n3ccccc3nc2n(C)c1=NC(=O)c1c(-c2c(F)cccc2Cl)noc1C	2	48*	5	7	-15	5
O=c1nc(Nc2ccc(OCc3ccccc3)cc2)sc2ncccc12	-1	i	0	-1	-55	i
COc1ccc(C(=O)Nc2ccc3ccccc3n2)c(OC)c1OC	-2	-435	-8	-7	-134	-442
C(=C\c1ccc2ccccc2n1)/c1ccccc1	-5	-280	-8	7	-105	-373
O=C(Nc1ccc(F)cc1)C1CCC(CNc2c(N3CCCCC3)c(=O)c2=O)CC1 (centres undefined)	0	38*	-2	13	-1	16
CN(Cc1nc2ccccc2c(=O)[nH]1)C(=O)c1cccc(NC(=O)c2cccs2)c1	-1	-8	1	-2	-8	.
CN(C)c1ccc(C(=O)c2ccc(N(C)C)c3ccccc23)cc1	3	-386	28	25	42	-215
CC(=O)Nc1cc(C(=O)N2CCCC2)ccc1Sc1ccc(C)cc1	1	38*	-1	18	0	15
CC(=O)Nc1ccc(NC(=O)CSc2nnc(-c3cccs3)n2N)cc1	1	40*	-3	12	19	-1
CCC(C)c1ccc(NC(=O)C2=CC=CN3CCS(=O)(=O)N=C23)cc1 (centres undefined)	3	-30	3	-17	-20	.
COc1cccc(NC(=O)c2sc3ncn(CC(=O)N4CCN(c5ccccn5)CC4)c(=O)c3c2C)c1	4	15	-2	0	5	.
C=C(C)COc1ccc(-c2[nH]ncc2Oc2ccc(OC)cc2)c(O)c1	-1	-9	0	39	-8	.
O=C(CCCl)Nc1nc2c(s1)CCc1ccccc1-2	-1	-266	-4	-1	23	-15
CN1CCC(CC(C(=O)N2CCCC2)(c2ccccc2)c2ccccc2)C1 (centres undefined)	.	.	.	-9	.	.
N=c1c2c(n(Cc3ccc(Cl)cc3)c3c1CCC3)CCC2	0	105*	-3	11	34	25
SMILES	UPR CHOP act	697 NFkB inh	XBP1 UPR activ	CRFR2-BP antag	Jurkat NFkB inh	697 NFkB conf
Cc1cc(C(=O)COC(=O)c2cccn2C)c(C)n1Cc1ccco1	-3	-305	-9	5	-133	-240
COc1ccccc1C(=O)Nc1nc2cc3c(cc2s1)OCO3	7	-210	5	-1	-134	.
CCn1nc(C)c(NC(=O)/C=C/c2ccc(OC)c(COc3ccc(Cl)cc3Br)c2)c1C	-1	-17	1	4	12	.
Cc1ccc(OCC(=O)NCCNC(=O)c2cnccn2)cc1	-1	-4	-3	1	0	.
CC(=O)/C(C#N)=C1\NC(=O)C(Cc2ccccc2Cl)S1 (centres undefined)	0	i	-3	15	-28	i
N=c1c2c(n(Cc3ccccc3)c3c1CCC3)CCC2	0	2	-7	2	40	.
CCN(CC)S(=O)(=O)c1cc(OC)c(Cl)cc1Cl	-1	6	-1	7	-12	.
c1ccc(-c2cc(-c3cc(-c4ccccc4)on3)no2)cc1	.	.	.	-12	.	.
Cc1ccc2nc(-c3ccc(NC(=O)CN4CCN(c5ccccn5)CC4)cc3)sc2c1	9	-290	3	11	-79	-230
CNC(=O)c1ccsc1NC(=O)CS(=O)(=O)c1ccc(F)cc1	.	.	.	12	.	.
O=C(OCCOc1cccc(Cl)c1)c1ccc2ncsc2c1	3	2	2	-26	0	.
COc1cc(OC)c(/C=N/NC(N)=S)cc1Br	-1	55*	3	3	-9	18*
CCOc1ccc(S(=O)(=O)NCc2ccncc2)cc1NC(=O)c1ccccc1	-1	45*	-3	12	47	84*
COc1ccc(NC(=O)C2CCN(c3cc(-c4ccccc4)nc4ncnn34)CC2)cc1OC	-1	40*	-1	5	24	8
CCCCCCn1c(=O)n2n(c1=O)C[C@]1(OC(=O)NC3CC3)CN(S(=O)(=O)c3ccc(C)cc3)C[C@]1(O)C2	.	.	.	3	.	.
Cc1ccc2nc(Cl)c(/C=N/Nc3ccc(C(=O)O)cc3)cc2c1	2	-490	-3	8	-144	-383
CCN(CC)c1ccc2cc(NC(=O)CCC(=O)O)c(=O)oc2c1	-9	80*	-9	-80	21	72*
Cc1c(O)c(CN2CCCCC2)cc2c3c(c(=O)oc12)CCC3	1	5	-4	-1	-14	.
COc1ccc2nc(Nc3ccc4c(c3)OCO4)sc2c1	7	-126	4	-4	-77	.
COc1ccc(NC(=O)c2cc3c(Cl)nc4ccccc4c3s2)cc1OC	4	44*	9	-21	11	39*
O=C(CCCN1C(=O)/C(=C/c2ccc3c(c2)OCO3)SC1=S)Nc1ccc(C(=O)O)cc1	-2	78*	-7	-6	20	78*
COc1ccc(-c2ccc(C)cc2)cc1[C@H]1[C@H]2C=CC[C@@H](C)[C@@H]2C(=O)N1Cc1ccccc1	1	41*	1	-7	14	49*
N#CCCn1nc2c(c1N)CCC2	.	.	.	-14	.	.
CCOc1cc(/C=C2/C(=O)ON=C2C)ccc1OCc1ccc(F)cc1	24	-33	18	-53	-31	.
